A1 inh: inhibitors of the anti-apoptotic protein A1, read as caspase activation. MEF A1-2A-BIM cells, Caspase-Glo 3/7 luminescence, 3 h; percent of clofoctol response, vehicle zero. AID 2462. 0.066% of 330,000 active. caspase activation, % (concentration not given with the values);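 active = over half of replicate activation scores above 10%, or exactly half above 10 with the replicate mean above 10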
T cruzi inh: blocks replication of Trypanosoma cruzi. T. cruzi beta-gal in NIH3T3, luminescence, 90 h. inhibition, % (concentration not given with the values). 1.4% of 300,000 active. AID 1885;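 active = mean inhibition across valid replicates above about 55%, limit read from the data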;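 also: signal also drops with host cell toxicity which is not excluded here; higher percent means less beta-gal luminescence so fewer parasites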
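Read-out: Parasite load inhibition, % | Test system: Mouse NIH/3T3 fibroblasts infected with β-gal-expressing T. cruzi Tulahuen C4 | Amount: 5,000 cells/well | Medium: DMEM, 2% fetal bovine serum | Signal: GalScreen β-gal luminescence, detergent lysis, 60 min | Timing: 3 h attach, ≥90 h co-culture | Also added: Tulahuen C4 trypomastigotes, 5000/well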
Beta apoptosis: beta cell apoptosis inhibition | INS-1E cytokine-induced death, ATP luminescence, 48 h; percent of positive-control rescue, neutral wells zero | protection from apoptosis, % (concentration not given with the values) | 0.8% of 300,000 active | AID 435005;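 active = Every replicate reaches about 75%, or at least half do and their mean reaches it too, limit read from the data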;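 also: higher means more ATP so stronger rescue from cytokine killing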
CSC inhib: cancer stem cell inhibition; cancer stem cell-like cells viability, luminescence; inhibition, % at 7.5 µM; 1.1% of 300,000 active; AID 2717; in the data active = inhibition above about 75%; tested in HMLE shEcad cells
Calb FLC: affects C. albicans growth with fluconazole. C. albicans CaCi-2 + fluconazole, Alamar Blue growth, 48 h. growth inhibition, % (no concentration beside the values). 0.57% of 300,000 active. AID 1979;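 active = growth inhibition above about 58% in most replicates, limit read from the data, passing the limit was not always enough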;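 also: all wells also contain fluconazole at 8 µg/ml as a sub-toxic cotreatment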
H9c2 TAG inh: inhibitors of triacylglycerol accumulation; H9c2 cells, Nile Red lipid (TAG) fluorescence; cells loaded with 200 µM oleic acid; inhibition, % at 12.5 µM; 0.66% of 230,000 active; AID 651582;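 active = pattern-corrected inhibition of lipid staining of at least 50% with the nuclear-stain viability signal not falling by more than 50%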
Hits are given with their value; n = inactive; u = inconclusive; x = no result shown. Only some compounds are listed: those with a hit (about 3.1% of all), similar ones and a draw of the others.

SMILES	A1 inh	T cruzi inh	Beta apoptosis	CSC inhib	Calb FLC	H9c2 TAG inh
Cc1ccc(NS(=O)(=O)c2cc([N+](=O)[O-])ccc2N/N=C/c2sc(N3CCOCC3)nc2-c2ccccc2)c(C)c1	n	n	75.1	n	n	n
c1ccc2sc(SCSc3nc4ccccc4s3)nc2c1	n	n	n	n	n	n
CN(CC(=O)N(C)CC(=O)Nc1c(Cl)cccc1Cl)Cc1ccc(Br)s1	n	x	n	x	x	n
CCOC(=O)/C=C1/N(C)c2ccccc2C1(C)C	n	n	n	n	n	n
CN(C)CCN(C(=O)c1ccc(S(=O)(=O)N2CCCC2)cc1)c1nc2ccc(Br)cc2s1	n	56.6	n	n	n	n
CCCCn1c(N)c(N(CC(C)C)C(=O)Cc2ccc3c(c2)OCCO3)c(=O)[nH]c1=O	n	n	n	n	n	n
Cc1cc(C(=O)NCCc2ccc(S(N)(=O)=O)cc2)c(C)o1	n	n	n	n	n	x
COc1ccccc1N1CCN(C(=O)C(=O)c2cn(CC(=O)N3CCOCC3)c3ccccc23)CC1	n	n	n	n	n	x
O=C(OC(c1ccccc1)c1nccc2ccccc12)c1cc([N+](=O)[O-])cc([N+](=O)[O-])c1 (stereo not given)	n	58	n	n	n	x
C=CC(=O)N(CCC)C(c1ccccc1)c1ccccc1OC (stereo not given)	n	n	n	n	n	n
O=C(CNC(=O)C(c1ccccc1)c1ccccc1)N/N=C\c1ccc(C(=O)O)cc1	n	n	n	n	n	x
Cc1ccc(Cl)cc1NC1=C/C(=N\S(=O)(=O)c2cccs2)c2ccccc2C1=O	n	61	111	101	n	n
c1ccc(SCCCCNC2CCCC2)cc1	n	n	n	n	n	n
O=C(Nc1ccccc1Cl)c1cc(C2CCCN(S(=O)(=O)c3cccs3)C2)on1 (stereo not given)	x	x	x	x	x	n
CC(C)c1ccc(-n2c(-c3ccccc3)c[n+]3c2CCc2ccccc2-3)cc1	x	67	x	x	n	n
O=C(C#Cc1ccccc1)c1ccco1	n	n	99.8	n	n	x
COc1cc(CNCCO)cc(Cl)c1OCc1ccc(Cl)cc1Cl	n	n	108	n	n	n
C=CCn1c(=NC(=O)c2cc(-c3cccs3)nc3ccccc23)sc2cc(S(N)(=O)=O)ccc21	n	n	92	n	n	x
Cc1ccccc1Nc1nc(N)nc(CSc2n[nH]c(N)n2)n1	n	n	n	n	n	n
CCOc1ccc(/C=N/n2cc(-c3ccccc3)[nH]c2=S)cc1	n	72.9	n	n	n	n
COc1ccc2cc(C3=CC(=O)CCC3)ccc2c1	x	x	x	x	x	n
N#Cc1ccc(OCCOCCNC2CCCC2)cc1	n	67	n	n	n	x
COCCn1c(SCC(=O)N2CCc3ccccc3C2)nc2cc(Cl)ccc2c1=O	n	n	n	n	n	x
O=C(O)c1nn(Cc2ncc(-c3cccc(Cl)c3)o2)c(=O)c2ccccc12	n	n	n	n	n	x
O=C(Nc1cccnc1)C1Cc2c(-c3ccccc3Oc3ccccc3)ccnc2O1 (stereo not given)	x	x	x	x	x	n
SMILES	A1 inh	T cruzi inh	Beta apoptosis	CSC inhib	Calb FLC	H9c2 TAG inh
C(#Cc1c(-c2ccsc2)sc2ccccc12)c1ccsc1	n	x	n	n	x	n
O=C(Cn1c(=O)oc2ccccc21)Nc1ccc(Br)cc1	n	n	n	n	n	x
CCOc1cc2[nH]c(=O)n(CCc3ccc(OC)c(OC)c3)c(=O)c2cc1OCC	n	n	n	n	u	59
Cc1ccc(S(=O)(=O)N2CCN(C(=O)Cn3c(=O)oc4ccccc43)CC2)c(C)c1	n	x	n	x	x	n
Cc1cnc(NC(=O)c2cccs2)s1	n	n	n	n	n	x
O=C1CC(NS(=O)(=O)c2ccc([N+](=O)[O-])cc2)CN1c1ccc(Cl)cc1 (stereo not given)	n	61.6	n	n	n	n
Cc1nc2ccccc2c2oc(C(=O)Nc3ccc4c(c3)OCCO4)cc12	n	n	n	n	n	n
O=C(NCc1ccc2c(c1)OCO2)c1ccc(N2CCCCCC2)c([N+](=O)[O-])c1	n	59	n	n	n	n
